According to ChEMBL document CHEMBL3784928, “Development and Characterization of Novel and Selective Inhibitors of Cytochrome P450 CYP26A1, the Human Liver Retinoic Acid Hydroxylase” (J Med Chem, 2016):
Calls of active or inactive are those of the source. No cut-off for these calls is given here.

Tests used:
Cytochrome P450 26B1 [1] = molecular target: T1, Cytochrome P450 26B1 (Homo sapiens, UniProt Q9NR63)
T1 sequence (Q9NR63 whole entry): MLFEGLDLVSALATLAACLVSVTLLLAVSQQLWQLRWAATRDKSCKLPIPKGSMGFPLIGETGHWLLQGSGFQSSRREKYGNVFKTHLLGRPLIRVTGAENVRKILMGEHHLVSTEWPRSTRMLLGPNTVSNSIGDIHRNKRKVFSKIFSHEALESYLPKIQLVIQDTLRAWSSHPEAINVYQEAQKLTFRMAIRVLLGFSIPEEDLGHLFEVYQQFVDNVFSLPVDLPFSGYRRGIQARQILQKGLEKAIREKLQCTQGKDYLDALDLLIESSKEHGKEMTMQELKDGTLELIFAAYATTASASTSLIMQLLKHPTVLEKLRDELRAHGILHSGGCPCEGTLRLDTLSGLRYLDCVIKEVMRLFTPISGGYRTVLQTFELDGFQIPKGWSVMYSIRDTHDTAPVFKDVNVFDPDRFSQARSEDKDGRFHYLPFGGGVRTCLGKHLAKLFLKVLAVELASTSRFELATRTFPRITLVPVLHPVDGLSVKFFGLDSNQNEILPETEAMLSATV

Cytochrome P450 26A1 [2] = molecular target: T2, Cytochrome P450 26A1 (Homo sapiens, UniProt O43174)
T2 sequence (O43174 whole entry): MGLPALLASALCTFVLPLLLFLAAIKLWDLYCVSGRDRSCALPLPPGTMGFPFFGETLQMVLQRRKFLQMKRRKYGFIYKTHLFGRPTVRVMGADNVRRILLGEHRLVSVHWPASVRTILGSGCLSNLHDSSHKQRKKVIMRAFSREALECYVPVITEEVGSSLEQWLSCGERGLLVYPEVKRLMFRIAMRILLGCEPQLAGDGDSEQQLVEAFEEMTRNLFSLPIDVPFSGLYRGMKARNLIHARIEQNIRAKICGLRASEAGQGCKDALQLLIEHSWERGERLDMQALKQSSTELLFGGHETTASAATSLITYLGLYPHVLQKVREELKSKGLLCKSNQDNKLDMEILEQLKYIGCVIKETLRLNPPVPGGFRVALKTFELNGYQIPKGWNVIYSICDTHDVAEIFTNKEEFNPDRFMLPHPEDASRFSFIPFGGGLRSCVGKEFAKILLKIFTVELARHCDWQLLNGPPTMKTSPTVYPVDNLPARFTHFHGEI

[3] = molecular target: T3, Retinoic acid receptor alpha (Homo sapiens) (UniProt P10276); experiment: Activation of human RARalpha at 1 uM by luciferase reporter gene assay
T3 sequence (whole entry): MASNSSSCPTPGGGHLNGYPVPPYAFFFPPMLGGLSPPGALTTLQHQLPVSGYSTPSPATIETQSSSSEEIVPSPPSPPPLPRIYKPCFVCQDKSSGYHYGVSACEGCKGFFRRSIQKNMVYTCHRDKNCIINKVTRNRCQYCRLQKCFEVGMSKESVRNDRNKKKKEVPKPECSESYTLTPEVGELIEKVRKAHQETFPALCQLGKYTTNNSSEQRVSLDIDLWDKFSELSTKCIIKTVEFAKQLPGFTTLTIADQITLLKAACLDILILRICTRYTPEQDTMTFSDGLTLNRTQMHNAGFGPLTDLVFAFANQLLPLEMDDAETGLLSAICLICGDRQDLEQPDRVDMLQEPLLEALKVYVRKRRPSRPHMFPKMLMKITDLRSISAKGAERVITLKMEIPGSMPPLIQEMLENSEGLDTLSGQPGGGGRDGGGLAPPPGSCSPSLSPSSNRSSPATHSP

[4] = molecular target: T4, Retinoic acid receptor (Homo sapiens) (UniProt P13631+P10826+P10276); experiment: Activation of RAR in human HepG2 cells assessed as upregulation of CYP26A1 mRNA expression at 1 uM after 24 hrs by RT-PCR method; assay type: cell-based
How it was run: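 HepG2 cells kept in DMEM with 10% FBS at 37 °C under 5% CO2. Plated and left to adhere 24 h, then exposed 24 h to 1 μM compound in 0.1% DMSO, with 0.1% DMSO as vehicle control. Triplicate wells. TRI reagent mRNA extraction, cDNA from 1 μg mRNA. CYP26A1 measured by TaqMan RT-PCR multiplexed with GAPDH as housekeeping gene. Fold-difference calculated by the CT method.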

Cytochrome P450 3A4 = Cytochrome P450 3A4 (Homo sapiens, UniProt P08684)
[5] = molecular target: T4, Retinoic acid receptor (Homo sapiens); experiment: Activation of RAR in human HepG2 cells assessed as upregulation of RARbeta mRNA expression at 1 uM after 24 hrs by RT-PCR method; assay type: cell-based
How it was run: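 HepG2 cells in DMEM with 10% FBS, 37 °C, 5% CO2, plated 24 h before dosing. Treated 24 h in 2 mL medium at 1 μM in 0.1% DMSO, alongside a 0.1% DMSO vehicle; triplicates. RNA isolated with TRI reagent and cDNA made from 1 μg. TaqMan RT-PCR multiplexed with GAPDH as housekeeping gene; fold change by the C_T method.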

CYP2D6 = CYP2D6 (Homo sapiens, UniProt P10635); experiment: in vitro; conditions: human liver microsomes, probe dextromethorphan
Cytochrome P450 26A1 [6] = molecular target: T2, Cytochrome P450 26A1; experiment: Inhibition of CYP26A1-mediated atRA metabolism in human HepG2 cells assessed as atRA level in cell media at 1 uM after 24 hrs by LC/MS-MS analysis (reference value: 0.49 +/- 0.33 nM); assay type: cell-based; conditions: hepg2, 24 h
Cytochrome P450 26B1 [7] = molecular target: T1, Cytochrome P450 26B1; experiment: Inhibition of microsomal fraction of human CYP26B1 expressed in Sf9 cells using 9-cis-RA as substrate at 20 uM preincubated for 5 mins followed by NADPH addition measured after 5 mins by HPLC analysis in presence of rat P450 reductase
How it was run: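 Sf9 microsomes expressing CYP26B1, 5 pmol, preincubated 10 min at room temperature with 10 pmol E. coli-expressed rat P450 reductase. […] Preincubated 5 min at 37 °C, started with 1 mM NADPH (final), run 5 min. 9-cis-4-OH-RA measured by HPLC; activity expressed relative to solvent control.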

Homo sapiens = species: Homo sapiens; experiment: Selectivity ratio of IC50 for microsomal fraction of human CYP26B1 to IC50 for microsomal fraction of human CYP26A1
[8] = Activation of human RARbeta at 1 uM by luciferase reporter gene assay
CYP3A4 = CYP3A4 (Homo sapiens, UniProt P08684); experiment: Inhibition of CYP3A4 in human liver microsomes upto 100 uM using midazolam as substrate by LC-MS/MS analysis in presence of NADPH; assay type: ADME; conditions: probe midazolam, read-out: Imax
How it was run: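 Human liver microsomes incubated with midazolam as the CYP3A4-selective substrate plus inhibitor in 100 mM potassium phosphate buffer. Reaction started with NADPH and quenched with ice-cold acetonitrile. Product formation measured by LC-MS/MS.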

T4 sequence (P10826 whole entry, looked up, one chain of several): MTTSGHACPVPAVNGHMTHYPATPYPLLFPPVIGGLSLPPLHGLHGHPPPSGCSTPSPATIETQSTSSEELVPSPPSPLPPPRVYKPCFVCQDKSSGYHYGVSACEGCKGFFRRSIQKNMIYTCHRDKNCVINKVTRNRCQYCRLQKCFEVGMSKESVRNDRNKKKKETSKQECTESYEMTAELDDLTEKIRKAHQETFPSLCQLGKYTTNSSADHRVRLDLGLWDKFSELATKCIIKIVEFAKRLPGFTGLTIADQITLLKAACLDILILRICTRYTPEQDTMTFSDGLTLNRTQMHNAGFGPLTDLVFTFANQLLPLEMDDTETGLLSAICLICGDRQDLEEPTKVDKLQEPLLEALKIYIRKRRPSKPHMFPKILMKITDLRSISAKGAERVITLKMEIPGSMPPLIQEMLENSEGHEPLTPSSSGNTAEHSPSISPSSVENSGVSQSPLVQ
T4 sequence (P13631 whole entry, looked up, one chain of several): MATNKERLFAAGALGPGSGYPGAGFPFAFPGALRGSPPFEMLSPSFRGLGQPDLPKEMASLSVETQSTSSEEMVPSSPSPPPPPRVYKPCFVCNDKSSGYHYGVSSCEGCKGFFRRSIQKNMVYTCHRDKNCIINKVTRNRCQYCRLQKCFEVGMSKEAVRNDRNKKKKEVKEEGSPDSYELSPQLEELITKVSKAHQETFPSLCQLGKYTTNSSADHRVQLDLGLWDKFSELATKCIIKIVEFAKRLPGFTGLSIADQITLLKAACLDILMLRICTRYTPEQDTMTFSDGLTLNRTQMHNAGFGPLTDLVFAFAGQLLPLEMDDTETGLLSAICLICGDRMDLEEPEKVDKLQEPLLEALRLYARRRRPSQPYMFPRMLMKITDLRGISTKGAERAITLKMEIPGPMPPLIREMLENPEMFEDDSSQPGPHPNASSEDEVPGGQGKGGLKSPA
Chain of Cytochrome P450 3A4 (P08684 whole entry): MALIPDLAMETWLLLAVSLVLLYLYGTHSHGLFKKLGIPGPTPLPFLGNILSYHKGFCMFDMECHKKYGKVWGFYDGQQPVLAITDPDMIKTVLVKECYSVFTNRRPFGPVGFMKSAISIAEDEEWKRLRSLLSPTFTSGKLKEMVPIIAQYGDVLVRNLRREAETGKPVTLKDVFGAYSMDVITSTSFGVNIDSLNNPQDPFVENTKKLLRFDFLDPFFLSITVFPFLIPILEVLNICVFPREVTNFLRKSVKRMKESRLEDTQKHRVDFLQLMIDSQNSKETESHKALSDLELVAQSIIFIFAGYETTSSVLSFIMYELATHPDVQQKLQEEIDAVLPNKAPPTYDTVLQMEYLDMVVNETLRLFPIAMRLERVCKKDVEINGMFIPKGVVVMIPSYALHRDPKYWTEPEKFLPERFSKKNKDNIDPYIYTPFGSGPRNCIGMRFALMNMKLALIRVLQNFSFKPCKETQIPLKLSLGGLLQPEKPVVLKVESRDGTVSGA
Chain of CYP3A4 (P08684 whole entry): as above
Chain of CYP2D6 (P10635 whole entry): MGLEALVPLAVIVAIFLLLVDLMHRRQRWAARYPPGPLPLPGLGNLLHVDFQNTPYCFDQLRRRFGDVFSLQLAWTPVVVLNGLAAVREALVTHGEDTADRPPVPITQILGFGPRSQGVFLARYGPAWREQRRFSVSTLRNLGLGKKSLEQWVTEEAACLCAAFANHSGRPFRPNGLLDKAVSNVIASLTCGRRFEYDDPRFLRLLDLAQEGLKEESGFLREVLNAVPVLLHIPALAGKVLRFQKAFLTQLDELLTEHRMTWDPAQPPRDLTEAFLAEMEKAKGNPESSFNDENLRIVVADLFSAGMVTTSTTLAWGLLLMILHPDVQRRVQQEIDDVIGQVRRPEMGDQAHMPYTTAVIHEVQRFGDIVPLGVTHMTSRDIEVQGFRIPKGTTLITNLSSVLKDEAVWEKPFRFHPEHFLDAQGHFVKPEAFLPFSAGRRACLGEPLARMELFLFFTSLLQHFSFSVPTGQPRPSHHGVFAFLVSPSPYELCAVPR

| IC50 (Cytochrome P450 26B1 [1]) [µM] | IC50 (Cytochrome P450 26A1 [2]) [µM] | SMILES | other results |
| --- | --- | --- | --- |
| > 5 | > 5 | CC1(C)CCC(C)(C)c2cc(C(=O)c3ccc(CCC(=O)O)cc3)ccc21 |  |
| 1.4 | 2.8 | CC1(C)CCC(C)(C)c2cc(C(O)COc3ccc(C(=O)O)cc3)ccc21 (stereo unspecified) |  |
| > 5 | > 5 | CC1(C)CCC(C)(C)c2cc(Sc3cccc(CC(=O)O)c3)ccc21 |  |
|  | 0.06 | CC1(C)CCC(C)(C)c2cc(C3(c4ccc5cc(C(=O)O)ccc5c4)SCCS3)ccc21 |  |
| 1.7 | 1.66 | CC1(C)CCC(C)(C)c2cc(Cc3ccc(CCC(=O)O)cc3)ccc21 |  |
| 6.2 | > 5 | CC1(C)CCC(C)(C)c2cc(S(=O)(=O)c3ccc(CCC(=O)O)cc3)ccc21 |  |
| 0.93 | 4 | CC1(C)CCC(C)(C)c2cc(C(=O)COc3ccc(C(=O)O)cc3)ccc21 |  |
| 1.4 | 3.5 | CC1(C)CCC(C)(C)c2cc(/C(COc3ccc(C(=O)O)cc3)=N/O)ccc21 |  |
| > 5 | 4.7 | CC1(C)CCC(C)(C)c2cc(C(=O)c3ccc(/C=C/C(=O)O)cc3)ccc21 |  |
|  |  | CC1(C)CCC(C)(C)c2cc(C3(c4ccc(/C=C/C(=O)O)cc4)OCCO3)ccc21 | Activity [3]: inactive; Activity [4]: inactive; IC50 (Cytochrome P450 3A4): 30 µM; Activity [5]: inactive; inhibition at 10 µM (CYP2D6): 49%; Activity (Cytochrome P450 26A1 [6]): 1.09 nM |
| > 5 | > 5 | CC1(C)CCC(C)(C)c2cc(S(=O)(=O)c3cccc(CC(=O)O)c3)ccc21 |  |
|  | 1.3 | CC1(C)CCC(C)(C)c2cc(C3(c4ccc(C(=O)O)cc4)SCCS3)ccc21 |  |
|  | > 10 | CC1(C)CCC(C)(C)c2cc(C3(c4ccc(/C=C/C(=O)O)cc4)SCCS3)ccc21 |  |
| > 25 | > 25 | CC1(C)CCC(C)(C)c2cc(C(=O)c3ccc(C(=O)O)cc3)ccc21 |  |
| > 5 | > 5 | CC1(C)CCC(C)(C)c2cc(S(=O)(=O)c3ccc(CC(=O)O)cc3)ccc21 |  |
|  |  | CC1(C)CCC(C)(C)c2cc(C3(c4ccc(C(=O)O)cc4)OCCO3)ccc21 | inhibition at 20 µM (Cytochrome P450 26B1 [7]): 59% |
| 5.9 | 13.5 | C=C(c1ccc(C(=O)O)cc1)c1cc2c(cc1C)C(C)(C)CCC2(C)C [BEXAROTENE] |  |
|  |  | CC1(C)CCC(C)(C)c2cc(C3(c4ccc5cc(C(=O)O)ccc5c4)OCCO3)ccc21 | Ratio IC50 (Homo sapiens): 10 |
|  |  | CC1(C)CCC(C)(C)c2cc(C3(c4ccc(CCC(=O)O)cc4)SCCS3)ccc21 | Activity [3]: inactive; Activity [4]: inactive; Activity [5]: inactive |
|  |  | CC1(C)CCC(C)(C)c2cc(C3(c4ccc(CCC(=O)O)cc4)OCCO3)ccc21 | Activity [3]: inactive; Activity [4]: inactive; Activity [8]: inactive; Activity [5]: inactive; Emax (CYP3A4): 40%; Activity (Cytochrome P450 26A1 [6]): 0.27 nM |
| > 5 | 10.6 | CC1(C)CCC(C)(C)c2cc(Sc3ccc(CC(=O)O)cc3)ccc21 |  |
